Test results from ChEMBL document CHEMBL3352487, “Synthesis, antibacterial activity, and biological evaluation of formyl hydroxyamino derivatives as novel potent peptide deformylase inhibitors against drug-resistant bacteria” (Eur J Med Chem, 2014).
Converted amounts (≈) assume the structure as drawn.

Key:
hERG (KCNH2) [1] = biological target: T1, hERG (KCNH2) (Homo sapiens, UniProt Q12809); assay: Inhibition of human ERG at 1 uM
Staphylococcus aureus [2] = assay: Antimicrobial activity against Staphylococcus aureus after 24 hrs by broth microdilution method; type: functional
In short: (§1)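 Broth microdilution following NCCLS M7-A4; ATCC strains and clinical isolates from a provincial hospital.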

Staphylococcus aureus [3] = assay: Antimicrobial activity against methicillin-susceptible Staphylococcus aureus after 24 hrs by broth microdilution method; type: functional; in short: as §1
Staphylococcus aureus [4] = assay: Antimicrobial activity against methicillin-resistant Staphylococcus aureus after 24 hrs by broth microdilution method; type: functional
In short: (§2)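 Broth microdilution following NCCLS M7-A4, using ATCC strains and clinical isolates from a provincial hospital.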

[5] = tested on: Staphylococcus epidermidis; assay: Antimicrobial activity against Staphylococcus epidermidis after 24 hrs by broth microdilution method; type: functional; in short: as §1
Escherichia coli [6] = assay: Antimicrobial activity against Escherichia coli isolate 1 after 24 hrs by broth microdilution method; type: functional; settings: isolate 1, 24 h; in short: as §1
Escherichia coli [7] = assay: Antimicrobial activity against Escherichia coli isolate 2 after 24 hrs by broth microdilution method; type: functional; settings: isolate 2, 24 h; in short: as §1
Staphylococcus aureus [8] = assay: Antimicrobial activity against Staphylococcus aureus OXFORD after 24 hrs by broth microdilution method; type: functional; in short: as §2
Staphylococcus aureus [9] = assay: Antimicrobial activity against Staphylococcus aureus WCUH29 after 24 hrs by broth microdilution method; type: functional; settings: WCUH29, 24 h; in short: as §1
Enterococcus faecalis = assay: Antimicrobial activity against Enterococcus faecalis Isolate 1 after 24 hrs by broth microdilution method; type: functional; settings: Isolate 1, 24 h; in short: as §1
Enterococcus faecium = assay: Antimicrobial activity against Enterococcus faecium X7501 after 24 hrs by broth microdilution method; type: functional; settings: X7501, 24 h; in short: as §1
Haemophilus influenzae [10] = assay: Antimicrobial activity against Haemophilus influenzae Q1 after 24 hrs by broth microdilution method; type: functional; settings: Q1, 24 h; in short: as §1
Haemophilus influenzae [11] = assay: Antimicrobial activity against Haemophilus influenzae H128 after 24 hrs by broth microdilution method; type: functional; settings: H128, 24 h; in short: as §1
Haemophilus influenzae [12] = assay: Antimicrobial activity against AcrA-deficient Haemophilus influenzae H128 after 24 hrs by broth microdilution method; type: functional; settings: H128, 24 h; in short: as §1
Moraxella catarrhalis = assay: Antimicrobial activity against Moraxella catarrhalis 1502 after 24 hrs by broth microdilution method; type: functional; settings: Moraxella catarrhalis, 1502, 24 h; in short: as §1
Streptococcus pneumoniae [13] = assay: Antimicrobial activity against Streptococcus pneumoniae 1629 after 24 hrs by broth microdilution method; type: functional; settings: Streptococcus pneumoniae, 1629, 24 h; in short: as §1
Streptococcus pneumoniae [14] = assay: Antimicrobial activity against Streptococcus pneumoniae N1387 after 24 hrs by broth microdilution method; type: functional; settings: N1387, 24 h; in short: as §1
Streptococcus pneumoniae [15] = assay: Antimicrobial activity against Streptococcus pneumoniae ERY2 after 24 hrs by broth microdilution method; type: functional; settings: ERY2, 24 h; in short: as §1
Escherichia coli [16] = assay: Antimicrobial activity against Escherichia coli isolate 3 after 24 hrs by broth microdilution method; type: functional; settings: isolate 3, 24 h; in short: as §1
Streptococcus pyogenes [17] = assay: Antimicrobial activity against Streptococcus pyogenes 1307006P after 24 hrs by broth microdilution method; type: functional; in short: as §1
Streptococcus pyogenes [18] = assay: Antimicrobial activity against Streptococcus pyogenes 1308007P after 24 hrs by broth microdilution method; type: functional; in short: as §1
[19] = Half life in Sprague-Dawley rat at 5 mg/kg, iv; type: ADME, organism-based; design: dose 5 mg/kg, route intravenous; settings: in vivo
[20] = Mean residence time (0 to t) in Sprague-Dawley rat at 5 mg/kg, iv; type: ADME, organism-based; design: dose 5 mg/kg, route intravenous; settings: in vivo
[21] = AUC (0 to t) in Sprague-Dawley rat at 5 mg/kg, iv; type: ADME, organism-based; design: dose 5 mg/kg, route intravenous; settings: plasma
[22] = AUC (0 to infinity) in Sprague-Dawley rat at 5 mg/kg, iv; type: ADME, organism-based; design: time infinity, dose 5 mg/kg, route intravenous; settings: plasma
[23] = Clearance in Sprague-Dawley rat at 5 mg/kg, iv; type: ADME, organism-based; design: dose 5 mg/kg, route intravenous; settings: in vivo
[24] = Volume of distribution at steady state in Sprague-Dawley rat at 5 mg/kg, iv; type: ADME, organism-based; design: dose 5 mg/kg, route intravenous; settings: in vivo, read-out: Vdss
[25] = Cmax in Sprague-Dawley rat at 25 mg/kg, po; type: ADME, organism-based; design: dose 25 mg/kg, route oral; settings: in vivo
[26] = Tmax in Sprague-Dawley rat at 25 mg/kg, po; type: ADME, organism-based; design: dose 25 mg/kg, route oral; settings: in vivo
[27] = Half life in Sprague-Dawley rat at 25 mg/kg, po; type: ADME, organism-based; design: dose 25 mg/kg, route oral; settings: in vivo
[28] = AUC (0 to t) in Sprague-Dawley rat at 25 mg/kg, po; type: ADME, organism-based; design: dose 25 mg/kg, route oral; settings: plasma
[29] = AUC (0 to infinity) in Sprague-Dawley rat at 25 mg/kg, po; type: ADME, organism-based; design: dose 25 mg/kg, route oral, time infinity; settings: plasma
[30] = Mean residence time (0 to t) in Sprague-Dawley rat at 25 mg/kg, po; type: ADME, organism-based; design: dose 25 mg/kg, route oral; settings: in vivo
[31] = Oral bioavailability in Sprague-Dawley rat at 25 mg/kg; type: ADME, organism-based; settings: in vivo
hERG (KCNH2) [32] = biological target: T1, hERG (KCNH2); assay: Inhibition of human ERG at 10 uM

T1 sequence (Q12809 whole entry): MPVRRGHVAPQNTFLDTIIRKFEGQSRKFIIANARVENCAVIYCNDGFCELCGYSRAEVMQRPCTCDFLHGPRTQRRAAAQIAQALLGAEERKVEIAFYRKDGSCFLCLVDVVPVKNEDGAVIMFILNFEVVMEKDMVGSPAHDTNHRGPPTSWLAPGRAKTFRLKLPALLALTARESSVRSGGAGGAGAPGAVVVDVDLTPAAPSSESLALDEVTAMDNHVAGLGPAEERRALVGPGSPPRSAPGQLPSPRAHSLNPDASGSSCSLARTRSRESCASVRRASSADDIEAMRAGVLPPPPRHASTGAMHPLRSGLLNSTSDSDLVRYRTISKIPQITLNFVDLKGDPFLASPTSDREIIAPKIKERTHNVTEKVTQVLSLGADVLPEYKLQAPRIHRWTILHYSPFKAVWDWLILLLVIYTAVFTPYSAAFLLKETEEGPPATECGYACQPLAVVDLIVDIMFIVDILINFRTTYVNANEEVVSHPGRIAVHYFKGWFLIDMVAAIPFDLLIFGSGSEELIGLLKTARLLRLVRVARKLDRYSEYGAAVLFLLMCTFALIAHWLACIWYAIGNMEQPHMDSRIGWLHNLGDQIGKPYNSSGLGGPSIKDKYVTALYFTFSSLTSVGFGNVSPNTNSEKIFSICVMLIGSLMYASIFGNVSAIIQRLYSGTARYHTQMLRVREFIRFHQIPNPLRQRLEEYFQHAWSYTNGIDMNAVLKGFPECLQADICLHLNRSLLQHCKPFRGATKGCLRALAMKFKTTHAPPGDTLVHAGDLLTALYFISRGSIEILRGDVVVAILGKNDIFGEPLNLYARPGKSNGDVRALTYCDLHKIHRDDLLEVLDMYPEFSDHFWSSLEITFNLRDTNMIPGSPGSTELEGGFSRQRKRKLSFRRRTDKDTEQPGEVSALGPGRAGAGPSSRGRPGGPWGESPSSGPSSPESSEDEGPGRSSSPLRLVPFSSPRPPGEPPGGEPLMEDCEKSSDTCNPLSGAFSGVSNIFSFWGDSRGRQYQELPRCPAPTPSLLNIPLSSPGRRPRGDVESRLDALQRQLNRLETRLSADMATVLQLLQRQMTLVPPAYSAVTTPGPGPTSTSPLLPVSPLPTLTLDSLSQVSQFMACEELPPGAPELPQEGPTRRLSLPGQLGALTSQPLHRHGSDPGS

## O=CN(O)C[C@@H](CC1CCCC1)C(=O)N1CC=C[C@H]1C(=O)Nc1ccc(F)c[n+]1[O-]
hERG (KCNH2) [1]
  inhibition at 1 µM: 1.15%
Staphylococcus aureus [2]
  MIC: 0.25 µg/mL (≈ 0.595 µM)
Staphylococcus aureus [3]
  MIC: 0.5 µg/mL (≈ 1.19 µM)
Staphylococcus aureus [4]
  MIC: 0.25 µg/mL (≈ 0.595 µM)
[5]
  MIC: 0.25 µg/mL (≈ 0.595 µM)
Escherichia coli [6]
  MIC: 64 µg/mL (≈ 152 µM)
Escherichia coli [7]
  MIC: 32 µg/mL (≈ 76.1 µM)
Staphylococcus aureus [8]
  MIC: 0.5 µg/mL (≈ 1.19 µM)
Staphylococcus aureus [9]
  MIC: 0.125 µg/mL (≈ 0.297 µM)
Enterococcus faecalis
  MIC: 2 µg/mL (≈ 4.76 µM)
Enterococcus faecium
  MIC: 1 µg/mL (≈ 2.38 µM)
Haemophilus influenzae [10]
  MIC: 1 µg/mL (≈ 2.38 µM)
Haemophilus influenzae [11]
  MIC: 2 µg/mL (≈ 4.76 µM)
Haemophilus influenzae [12]
  MIC: ≤ 0.06 µg/mL
Moraxella catarrhalis
  MIC: ≤ 0.06 µg/mL
Streptococcus pneumoniae [13]
  MIC: 0.5 µg/mL (≈ 1.19 µM)
Streptococcus pneumoniae [14]
  MIC: 0.125 µg/mL (≈ 0.297 µM)
Streptococcus pneumoniae [15]
  MIC: 0.25 µg/mL (≈ 0.595 µM)
Escherichia coli [16]
  MIC: 64 µg/mL (≈ 152 µM)
Streptococcus pyogenes [17]
  MIC: 0.25 µg/mL (≈ 0.595 µM)
Streptococcus pyogenes [18]
  MIC: 0.5 µg/mL (≈ 1.19 µM)
[19]
  half-life: 0.807 h
[20]
  MRT last: 0.503 h
[21]
  AUC(0-t): 1610 ng·h/mL
[22]
  AUC(0-inf): 1620 ng·h/mL
[23]
  clearance: 51.7 mL/min/kg
[24]
  Vd: 1.6 L/kg
[25]
  Cmax: 956 ng/mL
[26]
  Tmax: 0.375 h
[27]
  half-life: 2.58 h
[28]
  AUC(0-t): 1630 ng·h/mL
[29]
  AUC(0-inf): 1810 ng·h/mL
[30]
  MRT last: 2.01 h
[31]
  bioavailability: 22.4%
hERG (KCNH2) [32]
  inhibition at 10 µM: 0.89%

## Cc1cnc(NC(=O)[C@@H]2C=CCN2C(=O)[C@H](CC2CCCC2)CN(O)C=O)s1
hERG (KCNH2) [1]
  inhibition at 1 µM: 5.38%
Staphylococcus aureus [2]
  MIC: 0.0312 µg/mL (≈ 0.0769 µM)
Staphylococcus aureus [3]
  MIC: 0.25 µg/mL (≈ 0.615 µM)
Staphylococcus aureus [4]
  MIC: 0.125 µg/mL (≈ 0.307 µM)
[5]
  MIC: 0.0625 µg/mL (≈ 0.154 µM)
Escherichia coli [6]
  MIC: 16 µg/mL (≈ 39.4 µM)
Escherichia coli [7]
  MIC: 16 µg/mL (≈ 39.4 µM)
Staphylococcus aureus [8]
  MIC: 0.25 µg/mL (≈ 0.615 µM)
Staphylococcus aureus [9]
  MIC: ≤ 0.06 µg/mL
Enterococcus faecalis
  MIC: 2 µg/mL (≈ 4.92 µM)
Enterococcus faecium
  MIC: 0.5 µg/mL (≈ 1.23 µM)
Haemophilus influenzae [10]
  MIC: 2 µg/mL (≈ 4.92 µM)
Haemophilus influenzae [11]
  MIC: 2 µg/mL (≈ 4.92 µM)
Haemophilus influenzae [12]
  MIC: ≤ 0.06 µg/mL
Moraxella catarrhalis
  MIC: ≤ 0.06 µg/mL
Streptococcus pneumoniae [13]
  MIC: 0.5 µg/mL (≈ 1.23 µM)
Streptococcus pneumoniae [14]
  MIC: 0.25 µg/mL (≈ 0.615 µM)
Streptococcus pneumoniae [15]
  MIC: 0.5 µg/mL (≈ 1.23 µM)
Escherichia coli [16]
  MIC: 32 µg/mL (≈ 78.7 µM)
Streptococcus pyogenes [17]
  MIC: 0.25 µg/mL (≈ 0.615 µM)
Streptococcus pyogenes [18]
  MIC: 0.5 µg/mL (≈ 1.23 µM)
[19]
  half-life: 2.68 h
[20]
  MRT last: 1.24 h
[21]
  AUC(0-t): 4700 ng·h/mL
[22]
  AUC(0-inf): 4700 ng·h/mL
[23]
  clearance: 18.6 mL/min/kg
[24]
  Vd: 1.37 L/kg
[25]
  Cmax: 4560 ng/mL
[26]
  Tmax: 0.625 h
[27]
  half-life: 3.31 h
[28]
  AUC(0-t): 12200 ng·h/mL
[29]
  AUC(0-inf): 12300 ng·h/mL
[30]
  MRT last: 3.39 h
[31]
  bioavailability: 52.3%
hERG (KCNH2) [32]
  inhibition at 10 µM: 15.9%

## O=CN(O)C[C@@H](CC1CCCC1)C(=O)N1CC=C[C@H]1C(=O)Nc1ccccc1
Staphylococcus aureus [2]
  MIC: 4 µg/mL (≈ 10.4 µM)
Staphylococcus aureus [3]
  MIC: 4 µg/mL (≈ 10.4 µM)
Staphylococcus aureus [4]
  MIC: 1 µg/mL (≈ 2.59 µM)
[5]
  MIC: 0.5 µg/mL (≈ 1.3 µM)
Escherichia coli [6]
  MIC: 32 µg/mL (≈ 83 µM)
Escherichia coli [7]
  MIC: 32 µg/mL (≈ 83 µM)
Staphylococcus aureus [8]
  MIC: 1 µg/mL (≈ 2.59 µM)
Staphylococcus aureus [9]
  MIC: 0.125 µg/mL (≈ 0.324 µM)
Enterococcus faecalis
  MIC: > 64 µg/mL
Enterococcus faecium
  MIC: 1 µg/mL (≈ 2.59 µM)
Haemophilus influenzae [10]
  MIC: 2 µg/mL (≈ 5.19 µM)
Haemophilus influenzae [11]
  MIC: 2 µg/mL (≈ 5.19 µM)
Haemophilus influenzae [12]
  MIC: ≤ 0.06 µg/mL
Moraxella catarrhalis
  MIC: ≤ 0.06 µg/mL
Streptococcus pneumoniae [13]
  MIC: 2 µg/mL (≈ 5.19 µM)
Streptococcus pneumoniae [14]
  MIC: 0.5 µg/mL (≈ 1.3 µM)
Streptococcus pneumoniae [15]
  MIC: 1 µg/mL (≈ 2.59 µM)
Escherichia coli [16]
  MIC: 64 µg/mL (≈ 166 µM)
Streptococcus pyogenes [17]
  MIC: 0.25 µg/mL (≈ 0.649 µM)
Streptococcus pyogenes [18]
  MIC: 0.5 µg/mL (≈ 1.3 µM)

## C=C1C[C@@H](C(=O)Nc2ccc(F)cn2)N(C(=O)[C@H](CCCC)CN(O)C=O)C1
Staphylococcus aureus [2]
  MIC: 0.5 µg/mL (≈ 1.27 µM)
Staphylococcus aureus [3]
  MIC: 1 µg/mL (≈ 2.55 µM)
Staphylococcus aureus [4]
  MIC: 0.125 µg/mL (≈ 0.319 µM)
[5]
  MIC: 0.25 µg/mL (≈ 0.637 µM)
Escherichia coli [6]
  MIC: 32 µg/mL (≈ 81.5 µM)
Escherichia coli [7]
  MIC: > 64 µg/mL
Staphylococcus aureus [8]
  MIC: 4 µg/mL (≈ 10.2 µM)
Staphylococcus aureus [9]
  MIC: 0.5 µg/mL (≈ 1.27 µM)
Enterococcus faecalis
  MIC: 32 µg/mL (≈ 81.5 µM)
Enterococcus faecium
  MIC: 4 µg/mL (≈ 10.2 µM)
Haemophilus influenzae [10]
  MIC: 16 µg/mL (≈ 40.8 µM)
Haemophilus influenzae [11]
  MIC: 16 µg/mL (≈ 40.8 µM)
Haemophilus influenzae [12]
  MIC: 0.5 µg/mL (≈ 1.27 µM)
Moraxella catarrhalis
  MIC: 0.25 µg/mL (≈ 0.637 µM)
Streptococcus pneumoniae [13]
  MIC: 16 µg/mL (≈ 40.8 µM)
Streptococcus pneumoniae [14]
  MIC: 4 µg/mL (≈ 10.2 µM)
Streptococcus pneumoniae [15]
  MIC: 8 µg/mL (≈ 20.4 µM)
Escherichia coli [16]
  MIC: > 64 µg/mL
Streptococcus pyogenes [17]
  MIC: 4 µg/mL (≈ 10.2 µM)
Streptococcus pyogenes [18]
  MIC: 4 µg/mL (≈ 10.2 µM)
